Converted amounts (≈) assume the structure as drawn.
Experiments:
S. pneumoniae DSM20566 [1] = experiment: Biofilm inhibition assay; type: cell-based; conditions: DSM20566, TSB, 24 h
[2] = tested on: pneumococcal NA of strain CJ9400; experiment: Lectin-based hemagglutination; type: cell-based, S. pneumoniae; conditions: minimal NA inhibitory concentration
[3] = tested on: pneumococcal NA of strain D39; experiment: Lectin-based hemagglutination; type: cell-based, S. pneumoniae
S. pneumoniae BC57 [4] = experiment: Biofilm inhibition assay; type: cell-based; conditions: BC57, TSB, 24 h
S. pneumoniae DSM14378 [5] = experiment: Biofilm inhibition assay; type: cell-based; conditions: DSM14378, TSB, 24 h
S. pneumoniae CF6937 [6] = experiment: Biofilm inhibition assay; type: cell-based; conditions: CF6937, TSB, 24 h
S. pneumoniae D39 [7] = experiment: Minimal bactericidal concentration; type: cell-based; conditions: viability reduced by ≥99.9%
S. pneumoniae [8] = experiment: Bactericidal activity, studied pneumococci; type: cell-based
[9] = target: recombinant NanA of DSM20566 (Streptococcus pneumoniae, UniProt P62575); type: biochemical, S. pneumoniae; conditions: for mechanism of inhibition: rNanA, Lineweaver-Burk / SigmaPlot analysis
S. pneumoniae CF8919 [10] = experiment: Biofilm inhibition assay; type: cell-based; conditions: CF8919, TSB, 24 h
S. pneumoniae DSM14378 [11] = experiment: Minimal bactericidal concentration; type: cell-based; conditions: viability reduced by ≥99.9%
S. pneumoniae CF6937 [12] = experiment: Minimal bactericidal concentration; type: cell-based; conditions: viability reduced by ≥99.9%
S. pneumoniae PN8828 [13] = experiment: Biofilm inhibition assay; type: cell-based; conditions: PN8828, TSB, 24 h
pneumococcal NA = pneumococcal NA (Streptococcus pneumoniae, UniProt P62575); conditions: ref Gut et al., 2011; cited from earlier work
viral NAs = conditions: ref Collins et al., 2008; cited from earlier work
S. pneumoniae D39 [14] = experiment: Biofilm inhibition assay; type: cell-based; conditions: D39, TSB, 24 h
S. pneumoniae BC7326 [15] = experiment: Biofilm inhibition assay; type: cell-based; conditions: BC7326, TSB, 24 h
S. pneumoniae BC7326 [16] = experiment: Minimal bactericidal concentration; type: cell-based; conditions: viability reduced by ≥99.9%
S. pneumoniae DSM20566 [17] = experiment: Minimal bactericidal concentration; type: cell-based; conditions: viability reduced by ≥99.9%
[18] = tested on: pneumococcal NA of strain DSM20566; experiment: Lectin-based hemagglutination; type: cell-based, S. pneumoniae; conditions: minimal NA inhibitory concentration
S. pneumoniae CJ9400 [19] = experiment: Biofilm inhibition assay; type: cell-based; conditions: CJ9400, TSB, 24 h
S. pneumoniae CJ9400 [20] = experiment: Minimal bactericidal concentration; type: cell-based; conditions: viability reduced by ≥99.9%
[21] = tested on: pneumococcal adherence to pulmonary epithelial A549 cells
S. pneumoniae [22] = experiment: Biofilm inhibition assay; type: cell-based; conditions: range among all tested strains
S. pneumoniae D39 [23] = experiment: Broth microdilution assay; type: cell-based; conditions: Streptococcus pneumoniae, D39, 18 h, read-out: 90% minimal inhibitory concentration
S. pneumoniae DSM20566 [24] = experiment: Broth microdilution assay; type: cell-based; conditions: Streptococcus pneumoniae, DSM20566, 18 h, read-out: 90% minimal inhibitory concentration
S. pneumoniae DSM14378 [25] = experiment: Broth microdilution assay; type: cell-based; conditions: Streptococcus pneumoniae, DSM14378, 18 h, read-out: 90% minimal inhibitory concentration
S. pneumoniae PN8828 [26] = experiment: Broth microdilution assay; type: cell-based; conditions: Streptococcus pneumoniae, PN8828, 18 h, read-out: 90% minimal inhibitory concentration
S. pneumoniae CJ9400 [27] = experiment: Broth microdilution assay; type: cell-based; conditions: Streptococcus pneumoniae, CJ9400, 18 h, read-out: 90% minimal inhibitory concentration
A549 cells = experiment: Cytotoxicity on confluent A549 cell monolayers; type: cell-based, human; conditions: 12.50 μM, A549, 72 h
Method in brief: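 Three-day-old confluent A549 monolayers were exposed to two-fold serial compound dilutions in duplicate for 72 h at 37°C, 5% CO₂. Cells were washed, fixed and crystal violet-stained, and dye was eluted in citrate/HCl/ethanol buffer for OD550. Viability is relative to six untreated controls. CC50 comes from mean dose-response curves of at least three assays. Morphology at 12.5 µM was checked by phase-contrast microscopy.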

S. pneumoniae CF8919 [28] = experiment: Broth microdilution assay; type: cell-based; conditions: Streptococcus pneumoniae, CF8919, 18 h, read-out: 90% minimal inhibitory concentration
human erythrocytes = experiment: Erythrocyte hemolysis assay; type: cell-based; conditions: observed in HA assay with D39 protein
[29] = Erythrocyte hemolysis assay; type: cell-based, human; conditions: human, erythrocytes
S. pneumoniae CF6937 [30] = experiment: Broth microdilution assay; type: cell-based; conditions: Streptococcus pneumoniae, CF6937, 18 h, read-out: 90% minimal inhibitory concentration
S. pneumoniae BC7326 [31] = experiment: Broth microdilution assay; type: cell-based; conditions: Streptococcus pneumoniae, BC7326, 18 h, read-out: 90% minimal inhibitory concentration
S. pneumoniae BC57 [32] = experiment: Broth microdilution assay; type: cell-based; conditions: Streptococcus pneumoniae, BC57, 18 h, read-out: 90% minimal inhibitory concentration
S. pneumoniae [33] = experiment: Broth microdilution assay; type: cell-based; conditions: Streptococcus pneumoniae, read-out: MIC90 values
Method in brief: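 Pneumococci were pre-grown in BHI with gentle shaking at 37°C for 4–5 h (mid-exponential), adjusted to McFarland 0.5 (1.5 × 10^8 cfu/mL) and diluted 50× in BHI. 50 µL bacteria plus 100 µL of two-fold compound dilutions (top 50 or 200 µM) in BHI were run in duplicate, overnight at 37°C, 5% CO₂. OD620 at 18 h minus 0 h was taken relative to no-compound growth control; MIC90 is 90% turbidity reduction.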

[34] = tested on: S. pneumoniae PN8828 adherence to A549 cells; experiment: Adherence inhibition assay on A549 cells; type: cell-based; conditions: Streptococcus pneumoniae, A549, 1.5 h, read-out: concentration giving 50% reduction in adherence levels (AIC50)
[35] = tested on: S. pneumoniae DSM20566 adherence to A549 cells; experiment: Adherence inhibition assay on A549 cells; type: cell-based; conditions: Streptococcus pneumoniae, DSM20566, A549, 1.5 h, read-out: concentration giving 50% reduction in adherence levels (AIC50)

Sequence of recombinant NanA of DSM20566 (P62575 116-1035 limits assumed): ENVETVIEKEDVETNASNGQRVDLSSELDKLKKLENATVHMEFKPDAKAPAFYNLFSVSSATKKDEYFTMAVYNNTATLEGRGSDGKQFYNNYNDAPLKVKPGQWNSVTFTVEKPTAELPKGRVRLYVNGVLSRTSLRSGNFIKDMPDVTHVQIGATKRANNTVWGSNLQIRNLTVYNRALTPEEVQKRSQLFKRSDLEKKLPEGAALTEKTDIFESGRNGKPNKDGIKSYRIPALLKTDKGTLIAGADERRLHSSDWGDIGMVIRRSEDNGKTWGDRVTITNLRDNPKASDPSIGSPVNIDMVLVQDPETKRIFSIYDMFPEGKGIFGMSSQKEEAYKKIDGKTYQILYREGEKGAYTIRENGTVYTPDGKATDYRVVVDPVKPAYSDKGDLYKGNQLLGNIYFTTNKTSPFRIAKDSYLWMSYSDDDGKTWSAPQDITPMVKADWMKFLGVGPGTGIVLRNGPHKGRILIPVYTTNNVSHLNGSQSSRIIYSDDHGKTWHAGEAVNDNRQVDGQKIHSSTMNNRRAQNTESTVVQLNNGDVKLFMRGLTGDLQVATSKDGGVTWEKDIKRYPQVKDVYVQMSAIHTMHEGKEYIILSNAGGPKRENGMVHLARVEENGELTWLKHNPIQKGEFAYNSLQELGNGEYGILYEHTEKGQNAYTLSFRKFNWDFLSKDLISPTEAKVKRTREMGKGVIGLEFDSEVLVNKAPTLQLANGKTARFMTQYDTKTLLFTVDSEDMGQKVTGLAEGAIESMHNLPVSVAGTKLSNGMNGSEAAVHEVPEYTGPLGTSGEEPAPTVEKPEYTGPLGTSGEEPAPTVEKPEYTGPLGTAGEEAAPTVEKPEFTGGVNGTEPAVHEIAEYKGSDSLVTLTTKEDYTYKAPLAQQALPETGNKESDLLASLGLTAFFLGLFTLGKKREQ
Sequence of pneumococcal NA (P62575 54-1006): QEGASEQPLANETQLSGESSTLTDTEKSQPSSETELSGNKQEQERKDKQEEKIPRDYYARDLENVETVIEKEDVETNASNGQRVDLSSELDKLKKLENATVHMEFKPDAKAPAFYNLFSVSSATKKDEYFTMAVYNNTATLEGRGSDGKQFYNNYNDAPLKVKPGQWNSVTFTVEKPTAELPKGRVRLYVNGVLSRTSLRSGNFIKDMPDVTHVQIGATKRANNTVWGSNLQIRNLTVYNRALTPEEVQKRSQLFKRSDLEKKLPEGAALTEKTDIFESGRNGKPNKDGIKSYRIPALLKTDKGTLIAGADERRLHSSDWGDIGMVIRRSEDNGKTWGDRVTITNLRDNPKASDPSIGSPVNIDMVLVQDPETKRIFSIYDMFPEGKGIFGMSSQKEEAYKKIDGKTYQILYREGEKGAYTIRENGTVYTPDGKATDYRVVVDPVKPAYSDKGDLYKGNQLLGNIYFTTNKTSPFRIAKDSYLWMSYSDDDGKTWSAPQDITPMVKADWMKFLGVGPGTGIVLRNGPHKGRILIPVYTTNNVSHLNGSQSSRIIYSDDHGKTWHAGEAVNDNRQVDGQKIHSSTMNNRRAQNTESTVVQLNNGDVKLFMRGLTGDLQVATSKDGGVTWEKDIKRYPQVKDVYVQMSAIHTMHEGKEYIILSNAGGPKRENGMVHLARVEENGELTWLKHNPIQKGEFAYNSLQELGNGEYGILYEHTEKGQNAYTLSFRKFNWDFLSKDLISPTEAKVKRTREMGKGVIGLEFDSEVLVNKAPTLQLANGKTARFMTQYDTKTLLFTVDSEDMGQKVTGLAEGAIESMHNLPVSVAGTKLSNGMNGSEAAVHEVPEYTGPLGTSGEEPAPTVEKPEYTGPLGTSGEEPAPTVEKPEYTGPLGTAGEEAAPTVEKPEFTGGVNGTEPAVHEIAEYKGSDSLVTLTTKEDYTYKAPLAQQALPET

Row | SMILES | 90% minimal biofilm inhibitory concentration (S. pneumoniae DSM20566 [1]) | Inhibitory concentration (HA assay) [2] | 90% minimal biofilm inhibitory concentration (S. pneumoniae BC57 [4]) | 90% minimal biofilm inhibitory concentration (S. pneumoniae DSM14378 [5]) | 90% minimal biofilm inhibitory concentration (S. pneumoniae CF6937 [6]) | Bactericidal concentration (S. pneumoniae D39 [7]) | mechanism of inhibition [9] | 90% minimal biofilm inhibitory concentration (S. pneumoniae CF8919 [10]) | Bactericidal concentration (S. pneumoniae DSM14378 [11]) | Bactericidal concentration (S. pneumoniae CF6937 [12]) | 90% minimal biofilm inhibitory concentration (S. pneumoniae PN8828 [13]) | 90% minimal biofilm inhibitory concentration (S. pneumoniae D39 [14]) | 90% minimal biofilm inhibitory concentration (S. pneumoniae BC7326 [15]) | Bactericidal concentration (S. pneumoniae BC7326 [16]) | Bactericidal concentration (S. pneumoniae DSM20566 [17]) | Inhibitory concentration (HA assay) [18] | 90% minimal biofilm inhibitory concentration (S. pneumoniae CJ9400 [19]) | Bactericidal concentration (S. pneumoniae CJ9400 [20]) | also measured
1 | CCC(CC)O[C@@H]1C=C(C(=O)O)C[C@H](N)[C@H]1NC(C)=O [oseltamivir, Oseltamivir carboxylate] | > 50 µM | 0.3 ± 0.0 µM | > 50 µM | > 50 µM | > 50 µM | > 50 µM | competitively inhibited | > 50 µM | > 50 µM | > 50 µM | > 50 µM | > 50 µM | > 50 µM | > 50 µM | > 50 µM | 2.1 ± 1.3 µM | > 50 µM | > 50 µM | Inhibitory concentration (HA assay) ([3]; minimal NA inhibitory concentration, strain D39): 10.0 ± 0.0 µM; concentration up to which no inhibitory or bactericidal activity was exhibited (S. pneumoniae [8]; maximum tested concentration): > 50 µM; factor by which inhibitory activity on bacterial NAs is lower than on viral NAs ([9]; compared to viral NAs Ki of 0.32 nM): 1000; Ki ([9]; rNanA of DSM20566, MUNANA substrate): 0.23 µM; inhibitory potency to pneumococcal NA (in words) (pneumococcal NA): medium; Ki (viral NAs): 0.00032 µM; effect on adhesion of pneumococci to A549 cells (in words) ([21]; DSM20566 and PN8828): did not reduce pneumococcal adherence
2 | COc1cc2oc(-c3ccc(O)cc3O)c(CC=C(C)C)c(=O)c2c(O)c1/C=C/C(C)C [artocarpin] | 2.88 ± 0.07 µM | 2.6 ± 1.1 µM | 2.35 ± 0.68 µM | 2.37 ± 0.67 µM | 2.73 ± 0.27 µM | 2.50 ± 0.77 µM | mixed-type inhibition | 1.15 ± 0.34 µM | 4.69 ± 1.98 µM | 3.44 ± 1.53 µM | 1.40 ± 0.07 µM | 2.22 ± 0.76 µM | 2.02 ± 0.62 µM | 3.32 ± 1.94 µM | 3.13 ± 0.00 µM | 7.7 ± 4.0 µM | 2.97 ± 0.13 µM | 2.74 ± 0.68 µM | mean MBIC90 values (S. pneumoniae [22]): 1.15 to 2.97 µM; MIC (S. pneumoniae D39 [23]): 1.29 ± 0.31 µM (≈ 0.563 µg/mL); activity in HA assay (in words) ([3]; reference strain D39): no activity; MIC (S. pneumoniae DSM20566 [24]): 5.58 ± 0.97 µM (≈ 2.44 µg/mL); MIC (S. pneumoniae DSM14378 [25]): 5.75 ± 0.13 µM (≈ 2.51 µg/mL); MIC (S. pneumoniae PN8828 [26]): 0.99 ± 0.48 µM (≈ 0.432 µg/mL); factor of reduction of viability of pneumococci (S. pneumoniae [8]; within 18 h): > 1000; MIC (S. pneumoniae CJ9400 [27]): 3.45 ± 2.05 µM (≈ 1.51 µg/mL); cytotoxic effect (in words) (A549 cells): no cytotoxic effect; MIC (S. pneumoniae CF8919 [28]): 1.45 ± 0.01 µM (≈ 0.633 µg/mL); concentration at which erythrocytes were lysed (human erythrocytes): b The erythrocytes were lysed in the presence of artocarpin at concentrations higher than 10 µM.; hemolysis at 3 h, 31.6 µM [29]: 20%; MIC (S. pneumoniae CF6937 [30]): 3.39 ± 2.1 µM (≈ 1.48 µg/mL); MIC (S. pneumoniae BC7326 [31]): 1.12 ± 0.37 µM (≈ 0.489 µg/mL); MIC (S. pneumoniae BC57 [32]): 1.45 ± 0.04 µM (≈ 0.633 µg/mL); MIC90 (S. pneumoniae [33]): 0.99 to 5.75 µM (≈ 0.432 to 2.51 µg/mL); IC50 [34]: 4.1 µM; effect on A549 cell viability under adherence assay conditions (in words) [21]: did not affect cell viability; IC50 [35]: 7.5 µM

From publication PMC5730044 (International journal of medical microbiology : IJMM, 2014)
